Experimental data from paper PMC4912403 (Nature chemical biology, 2016).
“Also recorded” adds a separate entry of the source.

Assays:
[1] = test system: 7 dpf zebrafish larvae; test: zebrafish strobe light response; assay type: in vivo, Danio rerio; conditions: for switch of strobe light response from freezing to escape behavior (in words): dose curves, freezing index, 7 dpf larvae, 1 hr incubation
Procedure, shortened: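 7 dpf larvae (EkkWill; TuAB sigmar1 frameshift mutants vs WT siblings) raised in 10 mM HEPES-E3 at 28 °C, 10 per well. Compound added at 1:100 from stock, 1 hr at 28 °C in ambient light; genetic tests included 10 μM scopolamine. Infrared video across alternating 1-min dark/strobe periods. Freezing index = third-quartile motion, strobe minus dark. 12 wells/dose; switching concentration taken from the dose-curve zero intercept.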

[2] = target: sigma-1 receptor (Cavia porcellus, UniProt Q60492); test: sigma-1 radioligand competition binding assay; set-up: species or system rodent
Sequence of sigma-1 receptor (Q60492 whole entry): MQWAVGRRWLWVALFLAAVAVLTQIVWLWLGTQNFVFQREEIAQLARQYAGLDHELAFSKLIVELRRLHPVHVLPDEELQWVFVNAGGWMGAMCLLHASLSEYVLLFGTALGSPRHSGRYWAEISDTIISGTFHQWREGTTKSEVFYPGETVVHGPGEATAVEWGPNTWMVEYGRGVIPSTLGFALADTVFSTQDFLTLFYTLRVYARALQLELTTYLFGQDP

SMILES | switch of strobe light response from freezing to escape behavior (in words) [1] | also measured
COC(=O)C(c1ccccc1)C1CCCCN1 (centres unmarked) [methylphenidate] | did not cause strobe-induced | 
COC(=O)[C@H]1[C@@H](OC(=O)c2ccccc2)C[C@@H]2CC[C@H]1N2C [cocaine] | did not cause strobe-induced | 
CN1CCC[C@H]1c1cccnc1 [nicotine] | did not cause strobe-induced | 
CC(N)Cc1ccccc1 (centres unmarked) [amphetamine] | did not cause strobe-induced | 
COc1ccccc1N1CCN(CC(O)COc2cccc3ccccc23)CC1 (centres unmarked) [naftopidil] |  | switch from freezing to escape at 5 μM ([1]; 5 μM): just barely switched the zebrafish response from freezing to escape; immobilization of larvae at 10 μM ([1]; 10 μM, presumably due to toxicity): completely immobilized the larvae
Cc1cccc(NC(=O)CCN2CCNCC2)c1 [Compound 27, 3-(piperazin-1-yl)-N-(m-tolyl)propanamide] | no effect; also recorded: ineffective at modulating behavior | sigma-1 binding (in words) [2]: lost its binding potency at sigma-1
